From ChEMBL document CHEMBL1122314, “Acute effects of alkylating agents on canine renal function: specifically designed synthetic maleimides” (J Med Chem, 1983) come the findings set out here.

The source made the active and inactive calls. No cut-off for these calls is given here.

Data set [1] concerns Canis familiaris. The data set can be described thus: The changes in canine renal function that were monitored over the 2-h interval following 20 umol/kg renal arterial administration; no change. In kind it is functional, organism-based. The note with it: Canis lupus familiaris.
The test system of data set [2] is Canis familiaris. Briefly: The changes in canine renal function that were monitored over the 2-h interval following 73 umol/kg intravenous administration. The class given is functional, Canis lupus familiaris. The procedure, abridged: (§1)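 Dogs received the maleimide into the jugular vein at 73.0 or 146 µmol/kg over 10 min, dissolved in 0.9% saline with an equivalent amount of NaHCO3. Urine was collected in 10-min periods for 2 h. Read-outs were urine flow, urinary pH, GFR (inulin clearance), and Na, K (flame photometry) and Cl excretion. Each value is the change from the immediately preceding pretreatment period, analysed by Dunnett's test.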

Data set [3] concerns Canis familiaris. The data set can be described thus: The changes in canine renal function that were monitored over the 2-h interval following 20 umol/kg renal arterial administration; NC=no change. The class given is functional, organism-based. The conditions noted are these: Canis lupus familiaris.
The subject of data set [4] is Canis familiaris. Briefly: The changes in canine renal function that were monitored over the 2-h interval following 146 umol/kg intravenous administration. In kind it is functional, Canis lupus familiaris. A digest of the protocol: as §1
Data set [5] is described as follows: Half life period with L-Lys; activity expressed in terms of rx, no rx means no reaction. The class given is ADME.
Data set [6] is described as follows: Half life period with Glutathione (GSH); activity expressed in terms of rx, no rx means no reaction. In kind it is ADME.

Take `CC1=CC(=O)N(c2ccc(C(=O)NCC(=O)O)cc2)C1=O`: the Change entry in the data set on Canis familiaris [1] is “inactive”. With `CC1=C(C)C(=O)N(c2ccc(C(=O)O)cc2)C1=O`, the Change result in the data set with Canis familiaris [1] is “inactive”. As for `O=C(O)c1ccc(N2C(=O)C=CC2=O)cc1`, the Change entry with Canis familiaris [1] is “inactive”. On the same count and under the same terms, then `CC1=CC(=O)N(c2ccc(C(=O)O)cc2)C1=O`, with “inactive”. Regarding `O=C(O)CNC(=O)c1ccc(N2C(=O)C=CC2=O)cc1`, the Change in the data set on Canis familiaris [2] is listed as roughly -5. In addition, the Change entry with Canis familiaris [3] is “inactive”.

In turn, `CC1=CC(=O)N(c2ccc(C(=O)O)cc2C)C1=O` yielded a Change in the data set on Canis familiaris [4] of 5. Also, the Change entry with Canis familiaris [1] is “inactive”. In the case of `CC1=C(C)C(=O)N(c2ccc(C(=O)NCC(=O)O)cc2)C1=O`, in the data set on Canis familiaris [1], the Change entry was “inactive”. Besides, the T1/2 result in data set [5] and in data set [6] was “No RX” throughout.
